Wnt act: Wnt/beta-catenin pathway activation; Wnt/beta-catenin reporter cell assay, activator, plate reader; activation, % at 9.35 µM; actives 1.2% (n = 300,000); AID 743398; in the data active = activation above about 30%, passing the limit was not always enough; inconclusive = no clear call, values can overlap the other calls;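 note: 0% = neutral control wells and 100% = positive control wells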
Env fusion inh: inhibitors of HIV Env-mediated cell fusion. inhibition, % at 12.3 µM. HeLa-JRFL Env/CEM21 cell fusion, luciferase. AID 651610. actives 1.1% (n = 360,000);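 active = mean replicate inhibition score of at least 50 and every replicate individually at or above 50; inconclusive = only one of the two criteria met; inactive = mean below 50 and not all replicates reaching 50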;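 note: 0% = plate neutral controls and 100% = maraviroc near 300 nM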
ERAP1 inh: inhibitors of human ERAP1 aminopeptidase | Q9NZ08 | recombinant ERAP1, Leu-AMC fluorescence, 60 min | inhibition, % at 10.7 µM | actives 0.15% (n = 340,000) | AID 652197;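 active = mean replicate inhibition of at least 30%, or all replicates individually reaching that 30% level; inactive = mean below 30% and not every replicate reaching it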;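 note: 0% = neutral control wells and 100% = L-leucinethiol positive control wells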
Target sequence (Q9NZ08 whole entry, looked up): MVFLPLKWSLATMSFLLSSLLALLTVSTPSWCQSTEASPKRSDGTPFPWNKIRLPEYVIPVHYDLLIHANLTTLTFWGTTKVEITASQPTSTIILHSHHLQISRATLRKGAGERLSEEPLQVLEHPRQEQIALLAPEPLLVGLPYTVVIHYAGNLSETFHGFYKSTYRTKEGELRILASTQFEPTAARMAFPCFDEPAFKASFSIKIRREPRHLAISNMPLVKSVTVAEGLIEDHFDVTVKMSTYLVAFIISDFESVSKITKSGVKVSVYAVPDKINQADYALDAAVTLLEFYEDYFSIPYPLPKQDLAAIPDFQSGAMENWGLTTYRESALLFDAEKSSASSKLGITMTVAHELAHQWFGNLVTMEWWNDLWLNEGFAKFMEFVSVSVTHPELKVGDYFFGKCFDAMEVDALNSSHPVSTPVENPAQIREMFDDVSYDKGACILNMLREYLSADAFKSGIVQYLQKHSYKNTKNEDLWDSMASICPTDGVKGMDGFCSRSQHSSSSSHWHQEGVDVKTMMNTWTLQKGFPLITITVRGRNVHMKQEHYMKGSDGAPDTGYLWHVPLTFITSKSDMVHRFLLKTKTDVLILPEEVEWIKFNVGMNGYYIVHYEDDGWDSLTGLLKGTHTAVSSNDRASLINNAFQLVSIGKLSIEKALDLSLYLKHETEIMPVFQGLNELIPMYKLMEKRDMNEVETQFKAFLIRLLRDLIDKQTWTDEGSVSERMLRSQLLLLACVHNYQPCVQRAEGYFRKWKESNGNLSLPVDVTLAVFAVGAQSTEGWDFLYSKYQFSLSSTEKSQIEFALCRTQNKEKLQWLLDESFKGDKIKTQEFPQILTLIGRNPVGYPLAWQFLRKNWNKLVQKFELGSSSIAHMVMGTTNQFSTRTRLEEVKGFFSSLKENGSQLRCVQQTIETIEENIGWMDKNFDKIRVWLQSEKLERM
MITF act: increases MITF-driven TRPM1 promoter luciferase signal; SK-MEL-5 TRPM1-promoter luciferase, 24 h; % of positive control, neutral wells = 0; activation, % at 12.5 µM; actives 0.75% (n = 300,000);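 active = mean activation of at least 80% with every replicate also reaching 80%; inconclusive = mean reaches 80% but some replicate falls short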;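 note: 0% = neutral control wells and 100% = parthenolide positive control wells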
Cneo AK release: Cryptococcus neoformans lysis via adenylate kinase release; C. neoformans lysis, adenylate kinase release luminescence, 4 h; normalised: neutral wells 0, clomiphene wells 100; lysis activity, % at 15 µM; actives 0.2% (n = 360,000);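 active = mean lysis activity across replicates of at least 80%, whatever share of replicates individually reach that level; inactive = mean lysis activity below 80%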
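Assay system: C. neoformans cells. Amount: yeast cell density of 5 × 10^6 cells/mL. Technique: AK luminescence. Buffer or medium: YPD. Times: static 4 h at 37 °C with compound, 1 h detection. Dosing: single-point compound dose. Read-out: lysis from increased AK signal.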
esBAF inh: SWI/SNF esBAF complex inhibition. mouse ES cells, Bmi1-luciferase knock-in reporter, 24 h; 100% = twice the neutral-well signal. reporter increase, % at 12.5 µM. actives 2% (n = 350,000); in the data active = activation above about 40%; inconclusive = no clear call, values can overlap the other calls;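 note: 0% = median of the plate's neutral control wells and 100% = double that signal; a rise in the Bmi1 reporter signal indicates esBAF inhibition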
Ring1 derepress: confirmation of esBAF inhibitors: Ring1 de-repression in mouse ESCs. 550 tested, under 10 active. mouse ESC E14, Ring1 mRNA RT-qPCR fold change. fold change at 33 µM. shares compounds with esBAF inh;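 active = Ring1 gene expression raised more than 2-fold over untreated cells in both replicates at either tested dose; inconclusive = only one replicate above 2-fold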;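 note: Ring1 transcript normalised to actin housekeeping signal by TaqMan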
esBAF Fgf4 qPCR: represses Fgf4 in mouse ESCs, confirming esBAF inhibition; actives 4% (n = 550); mouse ESC E14, Fgf4 mRNA qPCR fold change; hits give low values; Fgf4 expression fold change at 33 µM; shares compounds with esBAF inh; AID 743177;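 active = Fgf4 expression under 0.8 fold of control in both repeat measurements at one or both tested doses; inconclusive = under 0.8 fold in just a single repeat measurement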;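 note: Fgf4 transcript normalised to actin in duplex TaqMan qPCR; cells exposed to compound for 24 h before lysis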
esBAF Bmi1 qPCR: confirmation of esBAF inhibitors: Bmi1 de-repression in mouse ESCs | shares compounds with esBAF inh | AID 743180 | mouse ESE14 ES cells, Bmi1 mRNA qPCR fold; hits give high values | 550 tested, under 10 active | fold change at 33 µM;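 active = Bmi1 expression fold change above 6 at either tested concentration, seen in replicate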;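 note: higher fold means more Bmi1 de-repression and stronger esBAF inhibition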
A549 tox SP: kills or reduces viability of A549 cells; cell viability change % (negative = cytotoxic), % at 25 µM, hits read low; AID 743188; 550 tested, under 10 active; A549 cytotoxicity, plate reader; shares compounds with esBAF inh; call rule not given here
HepG2 tox SP: cytotoxicity in HepG2 cells; plate reader; hits give low values; actives 4% (n = 550); shares compounds with esBAF inh; activity change, negative = inhibition, % at 25 µM; in the data active = activity change below about -50%
HEK293 cytotox SP: cytotoxicity in HEK293 cells. shares compounds with esBAF inh. plate reader. activity change, negative = inhibition, % at 25 µM, hits read low. actives 3% (n = 550). AID 743190; in the data active = activity change below about -38%, passing the limit was not always enough
Numbers without * were called inactive; u = inconclusive; x = not tested or not shown; ! = a repeat was not active; [ ] = another dose, or the depositor's remark. The list is not random: actives were taken first. Their share in the collection is about 3.5%.

SMILES | Wnt act | Env fusion inh | ERAP1 inh | MITF act | Cneo AK release | esBAF inh | Ring1 derepress | esBAF Fgf4 qPCR | esBAF Bmi1 qPCR | A549 tox SP | HepG2 tox SP | HEK293 cytotox SP
CC(=O)n1nc(-c2ccccc2)nc1NCc1ccc(N(C)C)cc1 | 13.1 | -14.7 | -0.5 | 74.0 | -0.1 | 58.8* | 1.13 | 0.919 | 1.21 | -7.1 | 7.4 | -16.9
C[C@@H](O)C#Cc1cnc2c(c1)C(=O)N([C@@H](C)CO)C[C@H](C)[C@@H](CN(C)C(=O)CC1CC1)O2 | x | -4.1[16.7 µM] | 0.2 | x | 34.8 | -1.6 | x | x | x | x | x | x
CCC(=O)Nc1cccc(-c2nnc(-c3ccccc3)o2)c1 | 0.6 | -22.9 | -0.9 | 100.1* | -6.4 | 74.4* | 1.23 | 1.13 | 1.17 | -11.3 | 14.8 | -0.6
CCCN1C[C@@H](C)[C@@H](OC)CN(C)C(=O)c2cc(NC(=O)C3CCC3)ccc2OC[C@@H]1C | x | 1.3[16.7 µM] | x | x | -0.4 | -5.2 | x | x | x | x | x | x
O=C(Nc1cc(F)ccc1F)N1C[C@@H]2[C@H](c3ccccc31)[C@H](CO)N2Cc1cccnc1 | x | x | 5.4 | x | 38.4 | -2.7 | x | x | x | x | x | x
Cc1ccc(C)c(NC(=O)c2cc(-c3cc(C)c(C)cc3O)n[nH]2)c1 | 11.1 | -39.5 | 4.0 | 99.9* | 2.2 | 57.4* | 1.35 | 0.843 | 1.56 | -3.4 | -16.1 | -2.2
c1ccc(CCNc2ccc3c(c2)Cc2ccccc2-3)nc1 | 4.5 | -107.2 | 0.3 | 50.5 | 0.2 | 82.2* | 1.18 | u | 1.45 | -22.0 | 2.1 | -40.9
COc1cccc(C(=O)Nc2ccc3c(c2)OC[C@@H](C)N(C)C[C@@H](C)[C@H](OC)CN(C)C3=O)c1 | x | 6.0[16.7 µM] | 0.6 | x | -3.3 | -3.2 | x | x | x | x | x | x
CN(C)c1ccc(C=NN2CCCCCC2)cc1 | -2.9 | -27.2 | -0.9 | 56.3 | 21.8 | 75.2* | 1.22 | 0.873 | 1.26 | -6.4 | -5.2 | -4.2
CO[C@H]1CN(C)C(=O)c2cc(NC(C)=O)ccc2OC[C@@H](C)N(Cc2cccnc2)C[C@H]1C | x | -10.4[16.7 µM] | x | x | -0.5 | -0.7 | x | x | x | x | x | x
O=C(C[C@H]1CC[C@H](NC(=O)Nc2ccc(F)cc2)[C@@H](CO)O1)NCc1ccccn1 | x | -25.5[16.7 µM] | -4.0 | x | 1.9 | 0.5 | x | x | x | x | x | x
Cc1ccc(NC(=O)CSc2nnc(-c3ccncc3)o2)cc1 | 4.9 | -12.2 | x | 15.6 | -3.3 | 7.4 | x | x | x | x | x | x
C[C@H](CO)N1C[C@H](C)[C@@H](CN(C)Cc2ccc(-c3ccccc3)cc2)Oc2c(NC(=O)NC3CCCCC3)cccc2C1=O | x | x | 1.4 | x | -7.3 | 1.3 | x | x | x | x | x | x
Nc1c2ccccc2nc2ccccc12 | 69.3*! | -75.7 | 60.6* | -83.1 | -0.1 | 5.9 | x | x | x | x | x | x
COc1cccc(NC(=O)c2sc3nc4n(c(=O)c3c2C)CCC4)c1 | 14.7 | -42.0 | 0.2 | 76.7 | -3.3 | 57.3* | 1.13 | 1 | 1.13 | -13.7 | -10.7 | -9.8
Cc1nc2c(nc1C)C(=O)c1ccccc1C2=O | -3.5 | 11.3 | 1.8 | x | x | x | x | x | x | x | x | x
C[C@H](CO)N1C[C@H](C)[C@H](CN(C)S(=O)(=O)c2cn(C)cn2)Oc2ncc(-c3cccc(F)c3)cc2C1=O | x | 17.9[16.7 µM] | 2.5 | x | -1.8 | 4.3 | x | x | x | x | x | x
CC(C)(C)c1ccc(C(=O)NC(=S)N2CCOCC2)cc1 | 34.3* | x | 3.2 | 103.9* | -1.8 | 20.5 | x | x | x | x | x | x
Cc1nc2nc(-c3ccc(F)cc3)cn2nc1C | 22.5 | -0.4 | 1.5 | 17.6 | x | x | x | x | x | x | x | x
COc1ccccc1C(=O)NCCC(=O)NC1CCC(C)CC1 (stereo unspecified) | -5.0 | -29.5 | -5.7 | u | -1.1 | 72.8* | 1.45 | 1.09 | 1.29 | -9.2 | -25.5 | -9.0
CC(=O)Nc1ccc(Nc2nc(-c3sc(NC(C)=O)nc3C)cs2)cc1 | 0.7 | -7.6 | 0.3 | x | -1.3 | 0.0 | x | x | x | x | x | x
CO[C@H]1CN(C)C(=O)c2cc(NS(=O)(=O)c3cccc(C)c3)ccc2OC[C@@H](C)NC[C@@H]1C | x | -7.4[16.7 µM] | 0.8 | x | 0.8 | 1.7 | x | x | x | x | x | x
S=c1[nH]nc(SCc2ccccc2)c2[nH]cnc12 | -1.1 | x | 1.0 | 31.4 | -0.5 | 55.4* | 1.2 | 0.807 | 1.5 | -9.4 | -30.1 | -3.1
CSc1ccc(CNc2ccc(C)c(C)c2)cc1 | -0.6 | x | -0.4 | 78.5 | 2.6 | 58.7* | x | x | x | x | x | x
